Data taken from ChEMBL document CHEMBL1125330, “N-substituted pyrazino[2,3-c][1,2,6]thiadiazine 2,2-dioxides. A new class of diuretics” (J Med Chem, 1992).

Key:
Conditions in all cases: in vivo
Rattus norvegicus [1] = species on record: Rattus norvegicus; test: Mean urinary output in rats (Control/Drug treatment value); value 22.8/35.1; type: ADME, organism-based, Urine
In short: (§1)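 Water-loaded male Sprague-Dawley rats (HC/CFY, 175-200 g), eight per group, deprived of food and water 18 h. Single oral gavage of 20-25 mg/kg (some 10 mg/kg) in 1% CMC/0.1% Tween 80, then distilled water 2.5 mL/100 g bw po. Cumulative urine over 6 h in metabolic cages; mean mL/6 h/kg bw vs vehicle group.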

Rattus norvegicus [2] = species on record: Rattus norvegicus; test: Mean sodium excretion in rats (Control/Drug treatment value); value 0.41/2.06; type: ADME, organism-based
Rattus norvegicus [3] = species on record: Rattus norvegicus; test: Mean sodium excretion in rats (Control/Drug treatment value); value 0.48/0.95; type: ADME, organism-based
Rattus norvegicus [4] = species on record: Rattus norvegicus; test: Mean urinary output in rats (Control/Drug treatment value); value 25.4/33.8; type: ADME, organism-based, Urine; in short: as §1
Rattus norvegicus [5] = species on record: Rattus norvegicus; test: Mean sodium excretion in rats (Control/Drug treatment value); value 0.5/1.79; type: ADME, organism-based
Rattus norvegicus [6] = species on record: Rattus norvegicus; test: Mean urinary output in rats (Control/Drug treatment value); value 27.7/36.4; type: ADME, organism-based, Urine
Rattus norvegicus [7] = species on record: Rattus norvegicus; test: Mean urinary output in rats (Control/Drug treatment value); value 26.1/45.7; type: ADME, organism-based, Urine; in short: as §1
Rattus norvegicus [8] = species on record: Rattus norvegicus; test: Mean sodium excretion in rats (Control/Drug treatment value); value 0.44/2.68; type: ADME, organism-based

**Q.** Which V (Rattus norvegicus [1]) does the source give for `CCCN1c2nc(CC)c(C)nc2C(N)=NS1(=O)=O` here?
**A.** The V was 1.5.

**Q.** And the Na (Rattus norvegicus [2])?
**A.** Its Na is 5.

**Q.** Which results are given for `CCc1nc2c(nc1CC)N(CC)S(=O)(=O)N=C2N`?
**A.** Na (Rattus norvegicus [3]): 2; V (Rattus norvegicus [4]): 1.3

**Q.** `CCN1c2nc(C)c(C)nc2C(N)=NS1(=O)=O` was tested. Which Na (Rattus norvegicus [5]) did it give?
**A.** The Na was 3.6 m equiv 6hr-1 kg-1 (body weight)-1.

**Q.** What about the V (Rattus norvegicus [6]) of the same molecule?
**A.** Its V is 1.3.

**Q.** How did the V (Rattus norvegicus [7]) turn out when `CCCN1c2nc(C)c(C)nc2C(N)=NS1(=O)=O` was run?
**A.** Its V is 1.8.

**Q.** What about the Na (Rattus norvegicus [8]) of the same molecule?
**A.** The Na was 6.1.
